Experiment [1] is described as follows: Reversible competitive inhibition of Mycobacterium tuberculosis PTPB expressed in Escherichia coli BL21/DE3 cells using pNPP as substrate after 5 mins by Lineweaver-Burk plot analysis.
Experiment [2] has as its target Dual specificity protein phosphatase 10 (Homo sapiens) (UniProt Q9Y6W6). The experiment can be described thus: Inhibition of MKP5 (unknown origin) using pNPP as substrate at 200 uM after 5 mins by spectrophotometry. The method, boiled down: (§1)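 Single-point screen: the test compound is present at 200 μM in the assay (a compound concentration, not a substrate level). The read-out is phosphatase-catalysed hydrolysis of para-nitrophenyl phosphate.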

A short description of experiment [3]: Selectivity ratio of IC50 for Laforin (unknown origin) to IC50 for Mycobacterium tuberculosis PTPB.
Experiment [4] is described as follows: Inhibition of Mycobacterium tuberculosis PTPB expressed in Escherichia coli BL21/DE3 cells using pNPP as substrate after 5 mins by spectrophotometry.
The target of experiment [5] is Receptor-type tyrosine-protein phosphatase epsilon (Homo sapiens) (UniProt P23469). The experiment can be described thus: Inhibition of PTPepsilon (unknown origin) using pNPP as substrate at 200 uM after 5 mins by spectrophotometry. The method, boiled down:
as §1

For the next experiment, the system named is RAW264.7. Kind of experiment: Inhibition of Mycobacterium tuberculosis PTPB transfected in mouse RAW264.7 cells assessed as increase in p38 phosphorylation pre-treated for 1 hrs followed by stimulation with IFNgamma for 1 hr by Western blotting method. The class given is cell-based.
Experiment [6] can be described thus: Selectivity ratio of IC50 for PTPalpha (unknown origin) to IC50 for Mycobacterium tuberculosis PTPB. The method, boiled down: (§2)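 Each phosphatase in the 25-enzyme panel was tested for inhibition at 200 μM compound. The mPTPB IC50 was determined against mPTPB-catalysed hydrolysis of para-nitrophenyl phosphate. The ratio is the panel-enzyme IC50 divided by the mPTPB IC50.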

Experiment [7] addresses Receptor-type tyrosine-protein phosphatase S (Homo sapiens) (UniProt Q13332). The experiment can be described thus: Inhibition of PTPsigma (unknown origin) using pNPP as substrate at 200 uM after 5 mins by spectrophotometry. The method, boiled down: as §1
Experiment [8] is described as follows: Selectivity ratio of IC50 for VHX (unknown origin) to IC50 for Mycobacterium tuberculosis PTPB. A digest of the protocol: as §2
Experiment [9] relates to Mycobacterium tuberculosis. The experiment can be described thus: Selectivity ratio of IC50 for Mycobacterium tuberculosis PTPA to IC50 for Mycobacterium tuberculosis PTPB.
Experiment [10] concerns the target Low molecular weight protein-tyrosine phosphatase A (Mycobacterium tuberculosis) (UniProt P9WIA1). The experiment can be described thus: Inhibition of Mycobacterium tuberculosis PTPA expressed in Escherichia coli using pNPP as substrate at 200 uM after 5 mins by spectrophotometry. The method, boiled down: as §1
Experiment [11] can be described thus: Selectivity ratio of IC50 for FAP1 (unknown origin) to IC50 for Mycobacterium tuberculosis PTPB.
A short description of experiment [12]: Selectivity ratio of IC50 for LYP (unknown origin) to IC50 for Mycobacterium tuberculosis PTPB.
Experiment [13] concerns the target Tyrosine-protein phosphatase non-receptor type 13 (Homo sapiens) (UniProt Q12923). Kind of experiment: Inhibition of FAP1 (unknown origin) expressed in Escherichia coli using pNPP as substrate at 200 uM after 5 mins by spectrophotometry. A digest of the protocol:
as §1

The target of experiment [14] is Tyrosine-protein phosphatase non-receptor type 6 (Homo sapiens) (UniProt P29350). The experiment can be described thus: Inhibition of SHP1 (unknown origin) expressed in Escherichia coli using pNPP as substrate at 200 uM after 5 mins by spectrophotometry. The method, boiled down: as §1
Tyrosine-protein phosphatase non-receptor type 6 (Homo sapiens), sequence (P29350 whole entry): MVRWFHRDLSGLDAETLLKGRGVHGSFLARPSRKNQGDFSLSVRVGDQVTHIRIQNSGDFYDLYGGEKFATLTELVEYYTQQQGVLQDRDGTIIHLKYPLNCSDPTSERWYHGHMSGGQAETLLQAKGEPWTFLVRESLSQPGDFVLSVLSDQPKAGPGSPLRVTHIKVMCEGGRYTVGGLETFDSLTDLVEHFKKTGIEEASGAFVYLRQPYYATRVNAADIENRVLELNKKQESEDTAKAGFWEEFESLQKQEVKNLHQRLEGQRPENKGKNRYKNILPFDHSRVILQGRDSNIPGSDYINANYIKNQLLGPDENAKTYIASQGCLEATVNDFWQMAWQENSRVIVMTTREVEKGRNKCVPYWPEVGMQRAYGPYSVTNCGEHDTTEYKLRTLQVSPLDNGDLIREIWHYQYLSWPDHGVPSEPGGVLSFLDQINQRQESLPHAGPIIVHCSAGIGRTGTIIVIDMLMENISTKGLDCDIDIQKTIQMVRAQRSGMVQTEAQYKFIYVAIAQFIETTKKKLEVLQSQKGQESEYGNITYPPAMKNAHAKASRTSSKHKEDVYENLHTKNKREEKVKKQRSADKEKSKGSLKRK
Experiment [15] in a line: Selectivity ratio of IC50 for MKP5 (unknown origin) to IC50 for Mycobacterium tuberculosis PTPB.
Experiment [16] can be described thus: Selectivity ratio of IC50 for PTPH1 (unknown origin) to IC50 for Mycobacterium tuberculosis PTPB. The method, boiled down:
as §2

Another experiment concerns the target Laforin (Homo sapiens) (UniProt O95278). Kind of experiment: Inhibition of Laforin (unknown origin) using pNPP as substrate at 200 uM after 5 mins by spectrophotometry. A digest of the protocol: as §1
Experiment [17] is described as follows: Selectivity ratio of IC50 for PTP1B (unknown origin) to IC50 for Mycobacterium tuberculosis PTPB.
Experiment [18] in a line: Selectivity ratio of IC50 for CD45 (unknown origin) to IC50 for Mycobacterium tuberculosis PTPB.
Experiment [19] deals with Mitogen-activated protein kinase 1 and 3 (ERK2 and ERK1) (Mus musculus) (UniProt P63085+Q63844). The experiment can be described thus: Effect on ERK1/2 phosphorylation in mouse RAW264.7 cells transfected with empty vector at 10 to 40 nM pre-treated for 1 hrs followed by stimulation with IFNgamma for 1 hr by Western blotting method. The class given is cell-based. (Immunoblotting shows a protein as a band on a membrane.)

The nature of experiment [20]: Selectivity ratio of IC50 for CDC14A (unknown origin) to IC50 for Mycobacterium tuberculosis PTPB.
Experiment [21] concerns the target Receptor-type tyrosine-protein phosphatase C (Homo sapiens) (UniProt P08575). The experiment can be described thus: Inhibition of CD45 (unknown origin) expressed in Escherichia coli using pNPP as substrate at 200 uM after 5 mins by spectrophotometry. The method, boiled down:
as §1

The nature of experiment [22]: Selectivity ratio of IC50 for VHR (unknown origin) to IC50 for Mycobacterium tuberculosis PTPB. A digest of the protocol:
as §2

From ChEMBL document CHEMBL3769383, “Cefsulodin Inspired Potent and Selective Inhibitors of mPTPB, a Virulent Phosphatase from Mycobacterium tuberculosis” (ACS Med Chem Lett, 2015) come the findings set out here.

Activity calls are given as the source filed them. The calls are words filed in the database; no cut-off is given here. Some results are limits rather than exact numbers.

Dual specificity protein phosphatase 10 (Homo sapiens), sequence (Q9Y6W6 whole entry): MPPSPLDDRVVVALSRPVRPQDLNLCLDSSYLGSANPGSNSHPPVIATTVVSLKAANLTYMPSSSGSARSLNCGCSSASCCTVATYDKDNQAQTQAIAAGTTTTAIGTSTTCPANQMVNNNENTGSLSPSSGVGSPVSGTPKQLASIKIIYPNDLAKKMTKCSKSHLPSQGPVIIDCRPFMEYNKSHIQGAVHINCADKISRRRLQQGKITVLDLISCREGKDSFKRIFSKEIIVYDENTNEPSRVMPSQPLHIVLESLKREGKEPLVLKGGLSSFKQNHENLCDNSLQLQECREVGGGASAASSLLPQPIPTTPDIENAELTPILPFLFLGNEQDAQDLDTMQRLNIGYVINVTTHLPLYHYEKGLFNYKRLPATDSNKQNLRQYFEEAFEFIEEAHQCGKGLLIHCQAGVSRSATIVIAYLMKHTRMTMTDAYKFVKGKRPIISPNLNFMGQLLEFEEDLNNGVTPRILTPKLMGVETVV
Low molecular weight protein-tyrosine phosphatase A (Mycobacterium tuberculosis), sequence (P9WIA1 whole entry): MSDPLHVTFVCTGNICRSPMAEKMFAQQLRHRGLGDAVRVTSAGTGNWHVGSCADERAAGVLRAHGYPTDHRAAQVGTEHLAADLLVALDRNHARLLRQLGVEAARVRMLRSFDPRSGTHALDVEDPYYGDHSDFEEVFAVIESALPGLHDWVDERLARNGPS
Receptor-type tyrosine-protein phosphatase S (Homo sapiens), sequence (Q13332 whole entry): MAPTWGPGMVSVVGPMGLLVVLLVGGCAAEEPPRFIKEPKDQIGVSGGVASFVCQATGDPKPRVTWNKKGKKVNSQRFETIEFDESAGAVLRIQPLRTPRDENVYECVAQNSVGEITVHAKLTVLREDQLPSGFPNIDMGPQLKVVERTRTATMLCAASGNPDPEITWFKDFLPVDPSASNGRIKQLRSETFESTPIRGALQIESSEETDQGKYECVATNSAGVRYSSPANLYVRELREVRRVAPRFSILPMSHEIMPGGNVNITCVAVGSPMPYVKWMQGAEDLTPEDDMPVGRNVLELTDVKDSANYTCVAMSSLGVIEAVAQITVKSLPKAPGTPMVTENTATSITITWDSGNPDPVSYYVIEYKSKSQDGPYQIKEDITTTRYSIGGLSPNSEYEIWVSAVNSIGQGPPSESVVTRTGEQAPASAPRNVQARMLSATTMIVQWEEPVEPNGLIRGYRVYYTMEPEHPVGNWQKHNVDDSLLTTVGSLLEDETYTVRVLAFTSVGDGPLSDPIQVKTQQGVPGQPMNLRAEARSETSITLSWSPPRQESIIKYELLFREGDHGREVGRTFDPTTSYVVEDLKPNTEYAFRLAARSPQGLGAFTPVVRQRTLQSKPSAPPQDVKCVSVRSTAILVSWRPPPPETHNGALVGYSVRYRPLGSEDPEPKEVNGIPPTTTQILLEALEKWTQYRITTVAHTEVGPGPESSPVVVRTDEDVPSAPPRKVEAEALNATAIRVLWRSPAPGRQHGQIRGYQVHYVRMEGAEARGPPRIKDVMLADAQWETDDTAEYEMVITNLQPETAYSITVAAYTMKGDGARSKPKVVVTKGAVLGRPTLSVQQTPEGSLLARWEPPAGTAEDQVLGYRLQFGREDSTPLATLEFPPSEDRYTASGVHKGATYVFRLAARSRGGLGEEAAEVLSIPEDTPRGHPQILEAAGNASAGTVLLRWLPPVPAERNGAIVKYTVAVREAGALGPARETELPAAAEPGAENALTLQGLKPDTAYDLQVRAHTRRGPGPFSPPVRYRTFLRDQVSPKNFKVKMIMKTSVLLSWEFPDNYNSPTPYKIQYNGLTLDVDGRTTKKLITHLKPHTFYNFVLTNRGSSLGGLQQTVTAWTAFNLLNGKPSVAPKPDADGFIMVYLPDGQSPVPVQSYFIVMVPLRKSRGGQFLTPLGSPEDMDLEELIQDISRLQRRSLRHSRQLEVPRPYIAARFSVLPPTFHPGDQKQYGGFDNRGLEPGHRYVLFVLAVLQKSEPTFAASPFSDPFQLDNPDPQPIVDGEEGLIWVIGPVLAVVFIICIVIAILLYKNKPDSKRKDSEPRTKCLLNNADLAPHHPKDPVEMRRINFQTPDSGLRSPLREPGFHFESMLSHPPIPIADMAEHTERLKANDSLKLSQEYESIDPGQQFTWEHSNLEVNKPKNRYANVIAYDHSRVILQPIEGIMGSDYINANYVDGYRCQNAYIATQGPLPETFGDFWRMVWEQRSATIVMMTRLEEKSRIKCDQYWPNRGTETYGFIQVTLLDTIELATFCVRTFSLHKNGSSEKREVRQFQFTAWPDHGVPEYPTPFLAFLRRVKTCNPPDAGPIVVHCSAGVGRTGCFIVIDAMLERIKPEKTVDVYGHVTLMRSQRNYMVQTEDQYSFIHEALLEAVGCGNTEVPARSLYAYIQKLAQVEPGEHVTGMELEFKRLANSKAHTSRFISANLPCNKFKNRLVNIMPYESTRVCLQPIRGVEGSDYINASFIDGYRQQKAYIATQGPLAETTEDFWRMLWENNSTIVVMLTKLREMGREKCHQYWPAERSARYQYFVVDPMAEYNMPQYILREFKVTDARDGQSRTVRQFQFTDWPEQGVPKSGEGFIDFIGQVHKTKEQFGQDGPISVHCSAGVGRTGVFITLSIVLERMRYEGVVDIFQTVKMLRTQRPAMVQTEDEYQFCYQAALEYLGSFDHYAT
Laforin (Homo sapiens), sequence (O95278 whole entry): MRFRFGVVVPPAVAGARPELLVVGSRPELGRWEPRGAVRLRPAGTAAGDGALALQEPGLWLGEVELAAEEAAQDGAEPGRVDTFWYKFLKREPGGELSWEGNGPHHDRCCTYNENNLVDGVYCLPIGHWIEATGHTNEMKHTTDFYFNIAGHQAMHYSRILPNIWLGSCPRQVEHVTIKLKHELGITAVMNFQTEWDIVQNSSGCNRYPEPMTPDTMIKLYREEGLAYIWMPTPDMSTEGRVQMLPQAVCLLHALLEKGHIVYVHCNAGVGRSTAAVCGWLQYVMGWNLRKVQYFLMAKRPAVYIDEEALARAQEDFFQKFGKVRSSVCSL
Receptor-type tyrosine-protein phosphatase C (Homo sapiens), sequence (P08575 whole entry): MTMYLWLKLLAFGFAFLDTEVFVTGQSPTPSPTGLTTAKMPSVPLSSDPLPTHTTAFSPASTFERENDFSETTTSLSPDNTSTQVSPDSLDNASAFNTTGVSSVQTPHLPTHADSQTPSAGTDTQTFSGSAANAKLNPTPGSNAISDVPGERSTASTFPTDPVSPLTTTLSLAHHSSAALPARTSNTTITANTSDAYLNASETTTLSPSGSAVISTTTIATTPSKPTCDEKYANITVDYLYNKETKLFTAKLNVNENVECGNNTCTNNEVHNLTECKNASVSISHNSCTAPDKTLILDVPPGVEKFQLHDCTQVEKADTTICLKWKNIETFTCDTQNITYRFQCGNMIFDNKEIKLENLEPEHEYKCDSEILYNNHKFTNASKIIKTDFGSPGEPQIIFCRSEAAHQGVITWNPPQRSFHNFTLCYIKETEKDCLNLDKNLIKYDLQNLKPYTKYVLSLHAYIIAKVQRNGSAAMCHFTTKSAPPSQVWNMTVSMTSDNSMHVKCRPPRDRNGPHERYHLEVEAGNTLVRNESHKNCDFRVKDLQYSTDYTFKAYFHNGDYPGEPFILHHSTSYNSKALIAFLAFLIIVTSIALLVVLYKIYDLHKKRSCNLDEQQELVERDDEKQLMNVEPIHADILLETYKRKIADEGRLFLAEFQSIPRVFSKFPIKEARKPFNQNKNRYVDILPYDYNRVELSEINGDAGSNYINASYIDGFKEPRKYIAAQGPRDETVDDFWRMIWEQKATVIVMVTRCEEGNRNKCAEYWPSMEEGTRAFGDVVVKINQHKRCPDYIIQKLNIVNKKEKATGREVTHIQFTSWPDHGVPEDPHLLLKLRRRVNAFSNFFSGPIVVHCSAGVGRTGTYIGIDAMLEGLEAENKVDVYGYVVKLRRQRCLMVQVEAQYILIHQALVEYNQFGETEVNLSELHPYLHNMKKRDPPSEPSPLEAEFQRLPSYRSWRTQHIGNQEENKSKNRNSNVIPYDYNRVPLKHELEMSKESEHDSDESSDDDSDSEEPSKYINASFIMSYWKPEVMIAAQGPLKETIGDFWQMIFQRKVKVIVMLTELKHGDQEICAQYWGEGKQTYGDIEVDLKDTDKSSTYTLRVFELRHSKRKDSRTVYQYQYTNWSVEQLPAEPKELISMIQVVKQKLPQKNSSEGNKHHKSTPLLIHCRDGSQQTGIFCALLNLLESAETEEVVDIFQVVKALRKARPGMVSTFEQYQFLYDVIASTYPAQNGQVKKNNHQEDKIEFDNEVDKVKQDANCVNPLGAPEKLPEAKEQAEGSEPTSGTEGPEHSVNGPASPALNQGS

In [1], `O=C(C(c1ccccc1)S(=O)(=O)O)N1CCCC2CCCCC21` (racemic) registered a Ki of 7.9 nM. Also, the inhibition result in [2], in experiment [5], in experiment [7], in experiment [10], in experiment [13] and in experiment [14] was “inactive” each time. The inhibition entry (on Laforin (Homo sapiens); in [21]) was “inactive” in each case. Also, the Ratio IC50 in experiment [3], in experiment [6], in [8], in experiment [9], in [11] and in experiment [12] was over 10000 each time. The Ratio IC50 in experiment [15], in [16], in experiment [17], in experiment [18], in [20] and in experiment [22] was over 10000 throughout. Besides, 18 nM corresponded to half-maximal inhibition in experiment [4] (IC50). For the same molecule, the inhibition entry with RAW264.7 was “Dose-dependent effect”. The result in experiment [19] was inactive.

As a reminder, the Ki is the dissociation constant of the complex between target and ligand, obtained from inhibition or displacement. Read a high Ki as lower affinity. As usually defined, the IC50 is the point on the concentration scale where inhibition reaches its midpoint. A lower IC50 goes with greater potency.
